Experimental findings from PubChem BioAssay AID504383 (The Scripps Research Institute Molecular Screening Center, 2011) are described below.

In all, about 2,500 compounds went through this assay and about 1,200 (48%) were called active.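 How the source made its calls: active means mean activation above the low control average plus 3 SD, as set in the primary screen (cut at about 12% in these data); inactive means the rest.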 So high a share suggests a set chosen from earlier hits. Some of the results follow.

The experiment deals with Troponin I, cardiac muscle (Homo sapiens) + Troponin T, cardiac muscle (Homo sapiens) + Troponin C, slow skeletal and cardiac muscles (Homo sapiens) (UniProt P19429+P45379+P63316). The experiment can be described thus: calcium sensitizers of cardiac thin filaments – biochemical, IANBD-TnC fluorescence, triplicate, confirmation (AID 504383).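 Further: 0% = DMSO at 0.472 mM calcium and 100% = DMSO at 2.9 mM calcium.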 To be noted: IANBD-labeled cardiac RTF, Ca2+ sensitivity fluorescence; at 7.2 µM; active compounds read high; scaled from EC20 to saturating calcium; tested at EC20 calcium, 0.472 mM. The procedure, abridged: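 material = labelled regulated thin filaments | probe or stimulus = Ca2+ 0.472 mM, EC20 level | dosing = single nominal compound dose of 7.2 µM | schedule = 15 min at 25 °C | signal = fluorescence intensity of labelled filaments | evaluation = fluorescence gain scaled between EC20 and EC100 calcium controls | benchmarks = low control EC20 calcium, high control EC100 calcium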
`O=C(N/N=C/c1c(O)n(-c2ccc(Cl)cn2)c(=O)c2ccccc12)c1ccncc1`: the activation is 14.8% (active).
For the compound `O=C(CSc1n[nH]c(-c2cccs2)n1)N1CCOCC1`, the activation is 3.55% (inactive).
On to `CCOC(=O)Cc1csc(NC(=O)c2sc3nc4cc(C)ccc4cc3c2N)n1`, for which the activation was 71.2% (active).
Take `COc1ccc(NC(=O)CNS(=O)(=O)c2cccs2)cc1`: the activation was 7.87% (inactive).
With `CCCN1C(=O)c2cccc3c(N4CCCCC4)ccc(c23)C1=O`, the activation is 6.04% (inactive).
Take `O=C(NCc1cccc(F)c1)c1cccc2c1C(=O)c1ccc(N3CCC(Cc4ccccc4)CC3)cc1S2(=O)=O`: the activation is 14.5% (active).
As to `Cc1ccc2[nH]cc(/C=C/c3cc[n+](C)cc3)c2c1`, the activation was 6.68% (inactive).
As to `CCC(/C=C1\Oc2ccc(OC)cc2N1C)=C\c1sc2ccccc2[n+]1CCCS(=O)(=O)[O-]`, the activation is 33.2% (active).
For `Nc1cccc(N2C(=O)c3cccc4c(N)ccc(c34)C2=O)c1` the value was 8.12% (inactive); for `O=C(O)CN1C(=O)/C(=C/c2ccc(SCc3ccccc3)o2)SC1=S`, 39.7% (active); for `COc1cc(OC)c(NC(=O)c2cc3ccccc3cc2O)cc1Cl`, 12.7% (active).
Turning to `O=C(O)C(c1ccccc1)N1C(=O)/C(=C\c2ccc(-c3ccc(Br)cc3)o2)SC1=S` (centres undefined), the activation was 186% (active).
Turning to `O=C(c1ccccc1)N1CCN(C(=O)c2ccccc2)CC1`, the activation is 4.62% (inactive).
In the case of `CC1=CC(=C(C#N)c2nc3ccccc3s2)C=C(C)N1c1ccc(F)cc1`, the activation is 74.2% (active).
Take `C=C1CCN(C(CC(C)C)C(=O)OC)S(=O)(=O)c2ccccc21` (centres undefined): the activation was 4.69% (inactive).
On to `O=C(NCc1ccc(F)cc1)c1cccc2c1C(=O)c1ccc(N3CCC(Cc4ccccc4)CC3)cc1S2(=O)=O`, for which the activation is 4.35% (inactive).
With `N#Cc1ccc(CSc2nnc(-c3cnccn3)o2)cc1` the figure was 221% (active).
For `CCC(=Cc1ccccc1OC)c1ccncc1`, the activation is 17.2% (active).
Consider `Cc1ccccc1OCCC(=O)Nc1cc(S(=O)(=O)N2CCCCC2)ccc1N1CCN(C)CC1`, for which the activation was 16.9% (active).
With `CCOC(=O)/C(=C\C=C1/Sc2ccccc2N1CC)C(C)=O` the figure was 20% (active); with `COc1ccccc1NS(=O)(=O)c1ccccc1C#N`, 3.34% (inactive); with `Cc1ccc(C2NC(=O)c3c(sc4c3CCN(C)C4)N2)s1` (centres undefined), 5.94% (inactive).
Regarding `N#C/C(=C\c1ccc(N2CCOCC2)o1)C(=O)NC1CCCCC1`, the activation was 28.9% (active).
With `CN(C)c1ccc(NC2=C([N+](=O)[O-])CS(=O)(=O)C2)cc1` the figure was 12.2% (active); with `CN1CCN(c2nc3c(c(=O)n(C)c(=O)n3C)n2Cc2ccccc2F)CC1`, 5.62% (inactive).
On to `Cc1cc2nc3c(=O)n(C4CCCCC4)c(=O)[nH]c3nc2cc1N`, for which the activation is 17.8% (active).
Turning to `Cc1nnc(NC(=O)c2sc3nc(-c4cccs4)cc(C(F)(F)F)c3c2N)s1`, the activation is 9.99% (inactive).
Regarding `COCCN=c1scc(-c2cc(OC)c(OC)c(OC)c2)n1/N=C/c1c(C)[nH]c2ccccc12`, the activation is 72.2% (active).
Take `CC1CC(C)CN(CCOCCSc2ccccc2)C1` (centres undefined): the activation was 76.1% (active).
Consider `CC(C(=O)c1ccc(Br)cc1)[n+]1cccc2ccccc21` (centres undefined), for which the activation is 64.2% (active).
`Cc1c(C)[n+](=O)c(-c2ccc(Br)cc2)c(C)n1[O-]`: the activation was 1060% (active).
Take `CCC(C)(C)n1nnnc1C(c1ccc(C)cc1)N1CCN(C(=O)c2ccco2)CC1` (centres undefined): the activation is 4.34% (inactive).
For `Nc1c(C(=O)c2cccs2)sc2nsc(SCCN3CCCCC3)c12`, the activation is -1.4% (inactive).
For `CCOc1ccc2nc3cc(NCc4ccc(OC)cc4)ccc3c(N)c2c1`, the activation is 4.24% (inactive).
With `CCn1c(O)c(/C=N/NC(=O)c2ccncc2)c(=O)n(CC)c1=S`, the activation is 10.1% (inactive).
`CC(C)(C)OC(=O)N1CC=C2C(C#N)=C(N)C(C#N)(C#N)C(c3cccs3)C2C1` (centres undefined): the activation is 8.81% (inactive).
Turning to `Cc1ccc(NC(=O)COc2ccc(/C=N/NC(=O)CSCc3ccccc3)cc2)cc1`, the activation is 58.9% (active).
For `Cc1ncoc1C(=O)N1CCc2c([nH]c3ccccc23)C1C(C)(C)C` (centres undefined), the activation is 2.53% (inactive).
For `CCCCCCC(=O)N/N=C/c1ccco1`, the activation was 7.23% (inactive).
`CN1C2CCC1/C(=C/c1cccn1C)C(=O)/C2=C\c1cccn1C`: the activation was 9.37% (inactive).
For the compound `O=C(COC(=O)C1CC2C=CC1C2)Nc1cccc(S(=O)(=O)N2CCCCCC2)c1` (centres undefined), the activation is 5.75% (inactive).
With `O=C1c2cccc3c(N4CCCCC4)ccc(c23)C(=O)N1CCO` the figure was 185% (active); with `COc1cc2cc(CN(Cc3cccnc3)C(=O)NCc3ccccc3)c(=O)[nH]c2cc1OC`, 324% (active); with `CCN(C(=O)c1cc2ccccc2oc1=O)c1ccccc1`, 8.22% (inactive).
For `C[C@H](CO)N1C[C@H](C)[C@@H](CN(C)Cc2ccncc2)Oc2c(NC(=O)c3ccncc3)cccc2C1=O` the value was 16.5% (active); for `CCOC(=O)C(CCCCCCC(NC(C)=O)(C(=O)OCC)C(=O)OCC)(NC(C)=O)C(=O)OCC`, 9.57% (inactive).
For the compound `CC(C)NC(=O)/C(C#N)=C\c1ccc(N(C)C)o1`, the activation was 215% (active).
With `O=C(OCCN1CCCCC1)c1ccccc1Br` the figure was 3.85% (inactive); with `COc1ccc(/C=C2\Oc3cc(OCC(=O)N4CCC(C(=O)O)CC4)ccc3C2=O)c(OC)c1`, 249% (active).
On to `O=C(c1ccc(Nc2cccc(C(F)(F)F)c2)nc1)N1CCCC1`, for which the activation was 168% (active).
`COc1ccccc1C1=NOC(Cn2c(=O)c3c(ncn3C)n(C)c2=O)C1` (centres undefined): the activation was 7.68% (inactive).
For the compound `Cc1ccc(OCc2ccc(C(=O)O)o2)cc1C`, the activation is 4.06% (inactive).
For the compound `Cn1nnnc1SCCOc1ccc(C#N)cc1`, the activation was -1.4% (inactive).
Consider `O=C(NCCc1ccccc1)C1CCN(c2ncccn2)CC1`, for which the activation is 2.88% (inactive).
As to `CCCC(CCC(=O)Nc1ccc(S(N)(=O)=O)cc1)C(=O)O` (centres undefined), the activation is 8.1% (inactive).
Consider `CN1CC=C2C(C#N)=C(N)C(C#N)(C#N)C(CCc3ccccc3)C2C1` (centres undefined), for which the activation was 46% (active).
As to `CCCN1C(=O)/C(=C/c2ccc(N3CCOCC3)cc2)NC1=S`, the activation is 217% (active).
For `O=C1Nc2ccccc2/C1=C/c1cnc(-c2ccccc2)[nH]1`, the activation was 92.3% (active).
With `CCOCCCNS(=O)(=O)c1ccc(NC(=O)c2ccc(OC)c([N+](=O)[O-])c2)cc1` the figure was 9.02% (inactive).
As for `Cc1ccc(NC(=O)CC2SC3=NCCCN3C2=O)c(C)c1` (centres undefined), the activation was 9.67% (inactive).
For `CC1=C(C(=O)N(C)C)C(c2ccc(C)s2)NC(=S)N1` (centres undefined) the value was 0.74% (inactive); for `Cc1ccc(Cn2c(O)c(N=NC(=S)Nc3ccccc3F)c3cc(S(=O)(=O)N4CCOCC4)ccc32)cc1`, 17.5% (active); for `C=COc1ccc(N2C(=O)c3ccccc3OC2C)cc1` (centres undefined), 32.1% (active).
On to `Cc1sc(NC(=O)CSc2nnc(C(C)C)n2C)c(C#N)c1C`, for which the activation was 80.6% (active).
With `CC(C(=O)N1CCc2ccccc2C1)N1C(=O)c2ccccc2C1=O` (centres undefined), the activation was 2.65% (inactive).
Regarding `CCOCCCNc1ccc(-c2ccccc2)nn1`, the activation is 8.24% (inactive).
With `O=C(O)c1cccc(-c2ccc(/C=N/Nc3ccc([N+](=O)[O-])cc3)o2)c1` the figure was 12.7% (active); with `CCOC(=O)c1c(-c2ccccc2)csc1NC(=O)/C(C#N)=C\c1ccc(O)c(OC)c1`, 11.3% (inactive).
With `CCC1(C)COC(c2ccc(OC)c(OC)c2)OC1` (centres undefined) the figure was 1.48% (inactive); with `O=c1ccc2cc3c4c(c2o1)CCCN4CCC3`, 33.6% (active).
Consider `Cc1noc(C)c1NC(=O)N(C)C[C@H]1Oc2c(NS(=O)(=O)c3cccs3)cccc2C(=O)N([C@H](C)CO)C[C@@H]1C`, for which the activation is 4.83% (inactive).
Turning to `CCN(CC)c1ccc2cc(S(=O)(=O)c3ccc(Cl)cc3)c(=O)oc2c1`, the activation was 372% (active).
With `COC(=O)c1ccc(CSc2nnc(NCc3ccccc3)s2)o1` the figure was 17.8% (active); with `O=C(c1cnc2ccccc2n1)N1CCN(c2ccc(C(F)(F)F)cn2)CC1`, 32.8% (active).
With `N#CC1CC(c2ccc([N+](=O)[O-])cc2)=NN1c1ccc([N+](=O)[O-])cc1` (centres undefined) the figure was 6.69% (inactive); with `Cc1cc([N+](=O)[O-])ccc1-c1ccc(/C=N/NC(=O)c2ccc(Br)o2)o1`, 7.92% (inactive).
`CCN(CC)c1ccc2oc(=O)c(C)nc2c1`: the activation is 364% (active).
Take `NS(=O)(=O)c1ccc(N2N=C(c3ccccc3)CC2c2ccccc2)cc1` (centres undefined): the activation is 31% (active).
With `O=C(NCc1ccc(OC(F)(F)F)cc1)c1cccc2c1C(=O)c1ccc(N3CCCCC3)cc1S2(=O)=O` the figure was 17.5% (active).
On to `Cc1cc(C)c(C#N)c(Sc2nnnn2-c2ccccc2)n1`, for which the activation was 27.6% (active).
`CCOc1cc(/C=C2\N=C(SC(C)C(N)=O)N(c3ccc(OC(F)F)cc3)C2=O)ccc1O` (centres undefined): the activation is 32.1% (active).
On to `O=C(C1CCN(Cc2ccc(OCc3ccccc3)cc2)CC1)N1CCCC1`, for which the activation was -1.48% (inactive).
Regarding `O=C(Nc1ccc(N2CCN(C(=O)c3ccco3)CC2)cc1)c1ccc(F)cc1`, the activation is 14.9% (active).
As for `O=C1NC(=S)/C(=C\c2ccc(-c3ccccc3Cl)o2)S1`, the activation was 14.2% (active).
For the compound `Cc1ccc(SCC(=O)OCC(=O)NCc2cccs2)cc1`, the activation was 12.8% (active).
In the case of `CCOC(=O)c1c(=O)n(O)c2ccc(OC)cc2[n+]1[O-]`, the activation is 8.7% (inactive).
With `Cc1cc(Cl)ccc1OCC(=O)NCCOc1nc(N2CCOCC2)nc(N2CCOCC2)n1`, the activation was 6.88% (inactive).
For the compound `Cc1cc(C)c(/C=C2\C(=O)Nc3ccccc32)[nH]1`, the activation is 14.2% (active).
Consider `CC(=O)N(C(C)=O)N1C(=O)c2cccc3c(N4CCOCC4)ccc(c23)C1=O`, for which the activation was 10.5% (inactive).
As for `COc1ccc2c(c1)c(/C=C/c1cc[n+](C)cc1)cn2C`, the activation was 4.1% (inactive).
With `CCOc1ccc(N2C(=O)CC(SCc3nc4ccccc4[nH]3)C2=O)cc1` (centres undefined) the figure was 16.2% (active); with `O=C(Nc1ccccc1OC(=O)c1ccccc1)c1ccccc1`, 235% (active).
For `Cc1ncn(C23CC4CC(CC(C4)C2)C3)n1` the value was 4.82% (inactive); for `CCCNC(=O)c1ccc(N2CCC3(CC2)CC(c2cccc(Br)c2)=NO3)c(NC(=O)c2cccc(C)c2)c1`, 9.93% (inactive).
